Experimental findings from ChEMBL document CHEMBL4725241, “Discovery of BMS-986235/LAR-1219: A Potent Formyl Peptide Receptor 2 (FPR2) Selective Agonist for the Prevention of Heart Failure” (J Med Chem, 2020) are described below.

The test system of one data set is Mus musculus. Nature of the data set: Cardioprotective activity in C57BL/6 mouse model of LAD coronary artery ligation-induced myocardial infarction assessed as reduction in heart weight at 0.3 mg/kg, po and measured after 28 days. It counts as functional, organism-based. As to conditions: time 28.0 day. An outline of the steps:
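Male C57BL/6 mice (10-12 weeks) underwent permanent LAD ligation under ketamine/xylazine, with shams having an untightened suture. Compound (0.3 mg/kg/d) or vehicle was given by oral gavage once daily (5 mL/kg) from post-MI day 4 for 24 days. Endpoints were taken at 28 days post-MI; scar length was quantified from LV cross sections.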

Data set [1] can be described thus: Volume of distribution at steady state in Crl:CD(SD) rat at 1 mg/kg, iv by LC-MS/MS analysis. It counts as ADME, organism-based. As to conditions: in vivo, read-out: Vdss. An outline of the steps: (§1)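 Male animals received intravenous solution in DMSO/PEG400/saline (5/47.5/47.5). EDTA plasma was extracted with methanol/acetonitrile (1:1) plus internal standard and quantified by LC-MS/MS. AUC0-inf was calculated by the trapezoidal rule with terminal-phase kel extrapolation.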

The next data set deals with T1, fMet-Leu-Phe receptor (Mus musculus, UniProt P33766).
T1 sequence (P33766 whole entry): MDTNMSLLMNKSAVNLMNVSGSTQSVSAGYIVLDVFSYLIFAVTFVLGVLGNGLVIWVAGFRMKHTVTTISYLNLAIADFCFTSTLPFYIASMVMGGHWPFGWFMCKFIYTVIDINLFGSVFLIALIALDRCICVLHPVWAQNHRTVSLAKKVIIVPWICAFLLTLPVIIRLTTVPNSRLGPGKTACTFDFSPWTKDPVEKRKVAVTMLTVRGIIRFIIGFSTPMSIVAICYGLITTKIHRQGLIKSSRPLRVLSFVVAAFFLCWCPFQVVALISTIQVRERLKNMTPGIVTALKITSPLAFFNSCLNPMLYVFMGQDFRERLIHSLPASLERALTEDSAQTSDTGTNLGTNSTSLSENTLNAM
Nature of the data set: Agonist activity at mouse FPR1 expressed in CHO cells assessed as reduction cAMP accumulation incubated for 1 hr by TR-FRET assay. It counts as functional, cell-based.

Data set [2] can be described thus: Total clearance in Crl:CD1(ICR) mouse at 0.5 mg/kg, iv by LC-MS/MS analysis. It counts as ADME, organism-based. As to conditions: in vivo. An outline of the steps:
as §1

What is called pEC50 is the negative decadic logarithm of the EC50, by convention in mol/L. The term clearance denotes a measure of how efficiently the substance is removed, as volume per time. High values mean efficient removal, low ones inefficient removal.

pEC50: −log10 of the molar value. Active and inactive are the calls of the source. The rule behind the calls is not given here.

In the case of `COc1cc(F)c([C@@H]2CNC(=O)[C@H]2NC(=O)Nc2ccccc2)c(F)c1` [BMS-986235], the outcome with Mus musculus was Active. Besides, the Vd in data set [1] came out at 3 L/kg. The pEC50 on fMet-Leu-Phe receptor was 6.30. The same compound came in with a clearance in data set [2] of 5.4 L/h/kg.
